From paper PMC10698511 (RSC Advances, 2023)

Columns and labels:
[1] = Microsomal stability in human liver microsomes; format: in vitro ADME; conditions: percentage remaining after 30 min, NADPH
[2] = Plasma protein binding, human; format: in vitro ADME
[3] = Microsomal stability in mouse liver microsomes; format: in vitro ADME; conditions: percentage remaining after 30 min, NADPH
HeLa cells [4] = test: Antiproliferative activity against HeLa cells; format: cell-based; conditions: Homo sapiens, 48 h, read-out: HeLa IC50
In short: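 HeLa cells from ATCC in RPMI-1640 with 10% FBS and 1% penicillin-streptomycin at 37 °C, 5% CO2. Seeded at 10000 cells/well one day before treatment. Test compound added from DMSO solution and incubated for 48 h, then CCK-8 reagent added and absorbance read at 450 nm. IC50 is the mean of three independent determinations from triplicate samples.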

[5] = Plasma protein binding, mouse; format: in vitro ADME
HeLa cells [6] = test: Cell cycle assay in HeLa cells; format: cell-based; conditions: 48 h treatment
In short: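 HeLa cells (1 × 10^6) grown in 6-well plates and treated with test compound at several concentrations for 48 h. Cells harvested, fixed in 70% ethanol, held at −20 °C for 12 h, then stained with Muse cell cycle reagent for 30 min at room temperature in the dark. Phase distribution read on a Muse cell analyzer. G2/M percentages compared by one-way ANOVA.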

tubulin = test: Tubulin polymerization assay; format: biochemical; conditions: 0 to 8 μM, 1 h at 37 °C, absorbance 340 nm
In short: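 Commercial tubulin polymerization kit used per the manufacturer's protocol. Test compound mixed with tubulin in the supplied general tubulin buffer. Polymerization followed by absorbance at 340 nm for 1 h at 37 °C. Curves compared by two-way ANOVA.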

SMILES	Microsomal stability (%) Human [1] [%]	fraction unbound [2]	Microsomal stability (%) Mouse [3] [%]	IC50 (HeLa cells [4]) [µM]	fraction unbound [5]	cell cycle effect (HeLa cells [6])	effect on tubulin polymerization (tubulin)
Cc1ccc(CNC(=O)Cn2ccc(-c3ccc(OCCN4CCOCC4)cc3)cc2=O)cc1 [Compound 56]	20.2 ± 2.3	0.171	50.6 ± 1.2	0.25 ± 0.06	0.04	–	–
O=C(Cc1ccc(-c2ccc(OCCN3CCOCC3)cc2)cn1)NCc1ccccc1 [Compound 8, Tirbanibulin, reference compound]	–	0.187	–	0.044 ± 0.011	0.152	G2/M phase arrest	microtubule destabilizers
O=C(Cn1ccc(-c2ccc(OCCN3CCOCC3)cc2)cc1=O)NCc1ccc(F)cc1 [Compound 57]	–	–	–	0.34 ± 0.11	–	–	–
